Results on three compounds are retold here after ChEMBL document CHEMBL1157816, “Action of a pentacyclic triterpenoid, maslinic acid, against Toxoplasma gondii” (J Nat Prod, 2010).

Structures are written as SMILES. The source made the active and inactive calls. The calls are words filed in the database; no cut-off is given here. A value given as a limit tells only on which side of the number the result lay.

Data set [1] has as its system Vero. Kind of data set: Inhibition of serine protease in excreted-secreted products fraction of Toxoplasma gondii RH tachyzoites infected in african green monkey Vero cells by SDS-PAGE and zymography. Type of data set: cell-based. The procedure, abridged: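 Purified tachyzoites (6 × 10^7/100 µL DMEM without serum) pretreated 15 min at room temperature with compound at various concentrations. Micronemal secretion is induced at 37 °C with 200 mM ethanol, then the parasites are pelleted and secretion stopped on ice. The ESP fraction goes in nonreducing sample buffer onto 12% SDS-PAGE with 0.1% gelatin, run at 90 V, 4 °C. The gel gets 2.5% Triton X-100 for 60 min, then develops overnight at 37 °C (50 mM Tris-HCl, 10 mM CaCl2, pH 6.8). Coomassie stain.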

Data set [2] can be described thus: Toxicity in african green monkey Vero cells by alamar blue assay. The settings on record: chlorocebus sabaeus, read-out: LD50 (the source's name). Type of data set: cell-based. The procedure, abridged:
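Semiconfluent Vero cells (1 × 10^4/well; DMEM, 10% heat-inactivated FCS, 2 mM glutamine, penicillin/streptomycin) exposed to compound dilutions (3.9-500 µM series) with Alamar Blue for 24 h, 37 °C, 5% CO2. Controls are medium, AB and drug blanks, plus cells with DMSO. Percent AB reduction is read from absorbance at 570/600 nm against the DMSO control by the manufacturer's formula. LD50 reported as mean ± SEM.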
A general note: Resazurin is reduced to fluorescent resorufin, in cell work by metabolically active cells.

Data set [3] deals with Toxoplasma gondii. Kind of data set: Antimicrobial activity against Toxoplasma gondii RH tachyzoites assessed as inhibition of parasite invasion of african green monkey Vero cells pretreated for 1 hr before cell infection measured 24 to 48 hrs post infection. It is filed as functional. The procedure, abridged:
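RH tachyzoites (mouse ascites, passaged in Vero cells, needle- and 5 µm filter-purified), 2.5 × 10^5 pretreated 1 h at 37 °C in medium with compound (250-15.6 µM) or DMSO control. They then infect semiconfluent Vero cells at 10 parasites/cell, 37 °C, 5% CO2. Medium is replaced. Slides are methanol-fixed and Diff-Quick stained at 24 and 48 h. Percent parasitised is scored by light microscopy in 500 cells/slide, three repeats, mean ± SEM, giving ID50.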

For data set [4], the system named is Toxoplasma gondii. Kind of data set: Cytopathic effect against Toxoplasma gondii RH intracellular tachyzoites infected in african green monkey Vero cells assessed as induction of morphological changes at 25 uM by electron microscopy. Type of data set: functional, organism-based. Put shortly: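 Vero cultures infected 24 h, then treated with 25 µM compound for 8 h. Fixed in 2.5% glutaraldehyde in cacodylate buffer, scraped, postfixed 30 min in 1% OsO4 and embedded in Spurr resin. Sections stained with uranyl acetate and lead citrate and viewed by TEM.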

In data set [5] the test system is Toxoplasma gondii. Briefly: Antimicrobial activity against Toxoplasma gondii RH tachyzoites assessed as inhibition of parasite invasion of african green monkey Vero cells pretreated for 1 hr before cell infection measured 24 hrs post infection. It is filed as functional. The note with it: read-out: ID50 (the source's name). Put shortly: (§1)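 Purified RH tachyzoites (2.5 × 10^5) pretreated 1 h at 37 °C in medium with compound (250-15.6 µM) or DMSO control. They then infected semiconfluent Vero cells at 10 parasites/cell (37 °C, 5% CO2), after which medium was replaced. Slides fixed in methanol at 24 or 48 h and stained with Diff-Quick. Percentage parasitism from 500 cells per slide by light microscopy; three repeats; mean ± SEM; ID50 reported.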

The test system of data set [6] is Toxoplasma gondii. Briefly: Cytopathic effect against Toxoplasma gondii RH extracellular tachyzoites infected in african green monkey Vero cells assessed as induction of morphological changes at 25 uM after 8 hrs by electron microscopy. It is filed as functional, organism-based. The procedure, abridged:
(§2)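 Purified extracellular tachyzoites exposed to 25 µM compound for 4 or 8 h. Fixed in 2.5% glutaraldehyde in cacodylate buffer, postfixed 30 min in 1% buffered OsO4, dehydrated and embedded in Spurr resin. Ultrathin sections stained with 8% uranyl acetate then 0.2% lead citrate and examined by transmission electron microscopy.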
(Damage to the host cells serves as the signal in cytopathic effect assays.)

Data set [7] concerns Toxoplasma gondii. Kind of data set: Antimicrobial activity against Toxoplasma gondii RH tachyzoites assessed as inhibition of parasite gliding motility at 10 uM pretreated for 15 mins. It is filed as functional. The procedure, abridged: (§3)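 RH-strain tachyzoites (passaged in Balb/c mice and Vero cells, filter-purified) pretreated 15 min at 37 °C with compound at 50, 25 or 10 µM; DMSO at maximum solvent level as control. Slides coated with 0.1% poly-L-lysine in PBS pH 7.2. Fixed in 4% formaldehyde/0.02% glutaraldehyde, stained with anti-SAG-1 (P30) mAb 1/50 plus FITC anti-IgG 1/100; trail number and length scored by confocal microscopy.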

The test system of data set [8] is Toxoplasma gondii. Briefly: Antimicrobial activity against Toxoplasma gondii RH tachyzoites assessed as inhibition of parasite invasion of african green monkey Vero cells pretreated for 1 hr before cell infection measured 48 hrs post infection. The note with it: read-out: ID50 (the source's name). Type of data set: functional. Put shortly:
as §1

In data set [9] the test system is Toxoplasma gondii. Kind of data set: Cytopathic effect against Toxoplasma gondii RH extracellular tachyzoites infected in african green monkey Vero cells assessed as induction of morphological changes at 25 uM after 4 hrs by electron microscopy. Type of data set: functional, organism-based. Put shortly: as §2
Data set [10] has as its system Toxoplasma gondii. Briefly: Antimicrobial activity against Toxoplasma gondii RH tachyzoites assessed as inhibition of parasite gliding motility at 25 uM pretreated for 15 mins. Type of data set: functional. Put shortly:
as §3

Data set [11] relates to Toxoplasma gondii. Kind of data set: Antimicrobial activity against Toxoplasma gondii RH tachyzoites assessed as inhibition of parasite gliding motility at 50 uM pretreated for 15 mins. It is filed as functional. The procedure, abridged: as §3
The subject of data set [12] is Vero. Briefly: Inhibition of serine protease in excreted-secreted products fraction of […] secretion proteins of Toxoplasma gondii RH tachyzoites infected in african green monkey Vero cells by SDS-PAGE and zymography. It is filed as cell-based. Put shortly: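 Tachyzoites (6 × 10^7 in 100 µL serum-free DMEM) pretreated 15 min at room temperature with compound at various concentrations. Micronemal secretion induced at 37 °C with 200 mM ethanol and stopped on ice after centrifugation. The ESP fraction was run in nonreducing 12% SDS-PAGE containing 0.1% gelatin at 90 V, 4 °C. Gel washed in 2.5% Triton X-100, developed overnight at 37 °C in Tris/CaCl2 pH 6.8 and Coomassie-stained; cleared bands read as activity.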

For data set [13], the system named is Toxoplasma gondii. Briefly: Antimicrobial activity against Toxoplasma gondii RH tachyzoites assessed as inhibition of parasite gliding motility pretreated for 15 mins. It is filed as functional. The procedure, abridged:
as §3

In the case of `O=S(=O)(F)Cc1ccccc1` [PHENYLMETHYLSULFONYLFLUORIDE], the inhibition (as a rule, the share of the control response that was lost under treatment) in data set [1] is “Dose-dependent effect”. The CC50 in [2] is 133 µM.

With `NCCc1ccc(S(=O)(=O)F)cc1`, the CC50 in data set [2] is 36.9 µM.

As for `CC1(C)CC[C@]2(C(=O)O)CC[C@]3(C)C(=CC[C@@H]4[C@@]5(C)C[C@@H](O)[C@H](O)C(C)(C)[C@@H]5CC[C@]43C)[C@@H]2C1` [MASLINIC ACID], the inhibition entry in [3], in data set [1] and in [13] was “Dose-dependent effect” in each case. Moreover, the inhibition entry in data set [4], in [6], in data set [9] and in [12] was “Active” in each case. Also, the IC50 in [5] came out at 46 µM; in data set [8], 8 µM. Further, the CC50 in data set [2] turned out to be 237 µM. Moreover, the inhibition at 10 µM in data set [7] turned out to be 58.8%. Further, in data set [10], the inhibition at 25 µM amounted to 59.7%. Moreover, the inhibition at 50 µM in [11] is no less than 100%. Moreover, in [13], the “inhibition (INH)” value came out at 100%.
